Experimental findings from ChEMBL document CHEMBL3286272, “Synthesis, biological, and biophysical studies of DAG-indololactones designed as selective activators of RasGRP” (Bioorg Med Chem, 2014) are described below.

Activity calls are given as the source filed them. The calls are words filed in the database; no cut-off is given here.

The species named for experiment [1] is Homo sapiens. The experiment is described as follows: Selectivity ratio of Ki for recombinant human PKC-alpha to Ki for recombinant RasGRP1 C1 domain (unknown origin).
Experiment [2] has as its target T1, Protein kinase C epsilon type (Homo sapiens) (UniProt Q02156).
T1 sequence (whole entry): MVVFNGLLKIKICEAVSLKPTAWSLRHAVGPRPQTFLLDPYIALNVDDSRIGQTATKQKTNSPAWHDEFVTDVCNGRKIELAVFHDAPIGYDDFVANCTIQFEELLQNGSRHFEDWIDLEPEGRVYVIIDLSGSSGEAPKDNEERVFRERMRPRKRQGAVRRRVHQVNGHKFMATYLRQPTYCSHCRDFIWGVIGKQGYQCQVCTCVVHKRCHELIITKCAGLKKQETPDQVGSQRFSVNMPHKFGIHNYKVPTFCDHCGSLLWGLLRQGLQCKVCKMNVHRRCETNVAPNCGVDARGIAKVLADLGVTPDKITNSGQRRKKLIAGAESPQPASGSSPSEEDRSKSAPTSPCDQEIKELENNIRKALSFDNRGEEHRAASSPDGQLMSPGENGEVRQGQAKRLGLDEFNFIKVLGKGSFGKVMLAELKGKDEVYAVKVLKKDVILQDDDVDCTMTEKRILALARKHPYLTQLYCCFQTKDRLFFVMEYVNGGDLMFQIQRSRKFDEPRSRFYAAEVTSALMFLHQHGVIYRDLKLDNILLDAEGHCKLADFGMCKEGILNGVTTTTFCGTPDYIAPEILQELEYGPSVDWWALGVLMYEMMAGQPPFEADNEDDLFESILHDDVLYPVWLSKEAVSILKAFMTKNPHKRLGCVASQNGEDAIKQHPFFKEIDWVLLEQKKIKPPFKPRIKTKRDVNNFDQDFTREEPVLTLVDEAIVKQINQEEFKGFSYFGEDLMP
Description: Binding affinity to recombinant human YFP-tagged PKC-epsilon expressed in human LNCAP cells assessed as induction of protein translocation from plasma membrane to internal membrane at 10000 nM after 2 to 10 mins by confocal microscopic analysis. In kind it is cell-based. The essentials:
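LNCaP cells were transiently transfected with human YFP-PKCε and imaged live by confocal microscopy 24 h later every 30 s for 30 min after 10 μM ligand. Membrane/cytoplasm intensity ratio from 4 μm2 regions was normalized to time 0. n = 3–6.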

The subject of the next experiment is Lipid bilayer. Description: Binding affinity to […] embedded 9:1 DMPC/DMPG giant vesicle at 2.42 to 6.05 uM by fluorescence anisotropy method. In short, it runs like this:
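Giant vesicles (DMPC/DMPG 9:1, rapid evaporation, 0.1 M sucrose, 0.1 M KCl, 2 mM Tris pH 7.4) were loaded with DPH-TMA at 1.25 μM final for 30 min at room temperature. Compound from DMSO stock was added at 2.42 and 6.05 μM final. Anisotropy was read at 430 nm with 355 nm excitation.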
For orientation: Fluorescence polarisation rises when a labelled molecule tumbles more slowly, as on binding a larger partner.

Experiment [3] is filed under the species Homo sapiens. Description: Selectivity ratio of Ki for recombinant human PKC-alpha to Ki for recombinant human GFP-tagged RasGRP3.
In experiment [4] the target is T2, Ras guanyl-releasing protein 3 (Homo sapiens) (UniProt Q8IV61).
T2 sequence (whole entry): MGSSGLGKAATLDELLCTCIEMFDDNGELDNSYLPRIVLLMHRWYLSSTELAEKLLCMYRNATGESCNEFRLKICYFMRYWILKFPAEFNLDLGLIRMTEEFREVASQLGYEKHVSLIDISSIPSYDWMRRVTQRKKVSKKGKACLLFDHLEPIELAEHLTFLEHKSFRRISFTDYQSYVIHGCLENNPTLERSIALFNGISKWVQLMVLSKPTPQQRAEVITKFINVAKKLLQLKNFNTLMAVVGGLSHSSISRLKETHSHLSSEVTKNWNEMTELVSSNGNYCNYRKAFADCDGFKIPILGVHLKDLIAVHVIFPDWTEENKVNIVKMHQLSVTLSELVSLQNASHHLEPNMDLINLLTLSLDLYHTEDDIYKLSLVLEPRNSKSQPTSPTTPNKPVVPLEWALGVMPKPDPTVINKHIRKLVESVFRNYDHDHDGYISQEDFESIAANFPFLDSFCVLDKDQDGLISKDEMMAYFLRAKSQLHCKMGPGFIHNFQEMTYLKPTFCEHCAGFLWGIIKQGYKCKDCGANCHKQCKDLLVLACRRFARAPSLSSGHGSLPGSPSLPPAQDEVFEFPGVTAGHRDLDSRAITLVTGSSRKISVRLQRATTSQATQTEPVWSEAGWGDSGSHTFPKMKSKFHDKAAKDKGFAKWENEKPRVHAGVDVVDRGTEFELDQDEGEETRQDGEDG
The experiment is described as follows: Binding affinity to recombinant human GFP-tagged RasGRP3 expressed in human LNCAP cells assessed as induction of protein translocation from plasma membrane to internal membrane at 10000 nM after 2 to 10 mins by confocal microscopic analysis. In kind it is cell-based. The essentials: (§1)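 LNCaP cells were transiently transfected with human GFP-PKCδ or GFP-RasGRP3 and imaged 24 h later by live confocal microscopy (488 nm excitation) every 30 s for 30 min after 10 μM ligand. Distribution was assessed from representative images. n = 3–6.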

The target in experiment [5] is Protein kinase C alpha type (Homo sapiens, UniProt P17252). Description: Displacement of [3H]PDBu from recombinant human PKC-alpha after 5 mins by scintillation counting analysis in presence of phosphatidylserine. The essentials:
(§2)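 [3H]PDBu binding competition with 100 μg/ml phosphatidylserine present; PKCα and RasGRP1-C1 assayed at 37°C for stability. Values are mean ± SEM of triplicate independent experiments.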
A general note: Displacement assays read how much labelled ligand stays bound in the presence of the test substance.

Experiment [6] concerns the target Protein kinase C delta type (Homo sapiens) (UniProt Q05655). The experiment is described as follows: Activation of PKC-delta in human Ramos cells assessed as protein phosphorylation at S299 at 10000 nM after 30 mins by Western blot analysis. In kind it is cell-based. In short, it runs like this:
(§3)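 Ramos cells in RPMI-1640 with 10% FBS and 1% L-glutamine, plated at 300,000 cells/ml, were exposed after 24 h to 0.01, 0.1, 1 and 10 μM compound for 30 min. Lysates were made in PBS with 0.5% Triton X-100 and sonicated. 7.5 μg protein was run on 10% Tris-glycine gels, blotted to nitrocellulose, probed overnight with phospho-specific primary antibodies and detected by ECL.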
A general note: In western blotting, separated proteins are transferred to a membrane and probed.

Experiment [7] deals with T2, Ras guanyl-releasing protein 3 (Homo sapiens). Description: Activation of RasGRP3 (unknown origin) overexpressed in HEK293 cells assessed as ERK1/2 phosphorylation at 0.1 to 30 uM after 30 mins by Western blot analysis. In kind it is cell-based.
In experiment [8] the target is Protein kinase C delta type (Homo sapiens) (UniProt Q05655). The experiment is described as follows: Binding affinity to recombinant human GFP-tagged PKC-delta expressed in human LNCAP cells assessed as induction of protein translocation from plasma membrane to internal membrane at 10000 nM after 2 to 10 mins by confocal microscopic analysis. The format is cell-based. The essentials:
as §1

Experiment [9] has as its target Protein kinase C (PKC) (Homo sapiens) (UniProt O94806+P41743+P17252+P05129+Q05655+P05771+Q05513+Q02156+P24723+Q15139+Q04759). Description: Activation of PKC in human Ramos cells assessed as PKD1 phosphorylation at S744/S748 at 10000 nM after 30 mins by Western blot analysis. In kind it is cell-based. In short, it runs like this:
as §3

Experiment [10] addresses T3, Protein kinase C epsilon type (Homo sapiens, UniProt Q02156).
T3 sequence (Q02156 whole entry): T1 sequence (whole entry)
The experiment is described as follows: Displacement of [3H]PDBu from recombinant human PKC-epsilon after 5 mins by scintillation counting analysis in presence of phosphatidylserine. The essentials:
as §2

Protein kinase C delta type (Homo sapiens), sequence (Q05655 whole entry, looked up): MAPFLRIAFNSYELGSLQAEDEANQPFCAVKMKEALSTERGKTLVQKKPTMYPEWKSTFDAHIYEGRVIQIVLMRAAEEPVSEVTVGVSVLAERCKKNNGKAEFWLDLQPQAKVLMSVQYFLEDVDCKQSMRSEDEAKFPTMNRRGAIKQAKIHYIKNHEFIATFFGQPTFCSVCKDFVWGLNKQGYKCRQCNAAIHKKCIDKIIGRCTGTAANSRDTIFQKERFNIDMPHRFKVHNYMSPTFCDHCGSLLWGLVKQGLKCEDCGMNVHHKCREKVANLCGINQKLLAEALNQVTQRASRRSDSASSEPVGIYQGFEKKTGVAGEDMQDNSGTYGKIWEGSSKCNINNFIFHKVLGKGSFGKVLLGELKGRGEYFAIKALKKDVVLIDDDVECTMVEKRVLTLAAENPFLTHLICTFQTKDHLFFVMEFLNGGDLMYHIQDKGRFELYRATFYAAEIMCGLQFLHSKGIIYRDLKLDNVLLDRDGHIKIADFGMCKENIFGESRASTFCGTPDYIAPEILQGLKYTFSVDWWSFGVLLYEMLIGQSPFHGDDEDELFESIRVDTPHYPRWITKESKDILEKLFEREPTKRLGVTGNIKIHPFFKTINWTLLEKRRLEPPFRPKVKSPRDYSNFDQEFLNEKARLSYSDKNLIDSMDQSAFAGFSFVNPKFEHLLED

As for `CCCC(CCC)C(=O)OCC1(CO)C/C(=C\c2ccc3c(ccn3C)c2)C(=O)O1` (centres undefined), the Ratio Ki in the experiment filed under Homo sapiens [1] and in the experiment filed under Homo sapiens [3] was 24 throughout. For the same compound, the result in experiment [2], in [4], in [6], in [7], in experiment [8] and in experiment [9] was Active. The result with Lipid bilayer was inactive. Also, the Ki (usually the equilibrium dissociation constant of an inhibitor or competing ligand from its target) in experiment [5] was 8.25 nM; in [10], 2.17 nM.

For `CCCC(CCC)C(=O)OCC1(CO)C/C(=C\c2cccc3c2ccn3C)C(=O)O1` (centres undefined), the Ratio Ki in the experiment filed under Homo sapiens [1] stood at 10; in the experiment listed under Homo sapiens [3] it was 11. Further, the result in [2], in experiment [4], in experiment [6], in [7], in [8] and in experiment [9] was Active. Moreover, the result in the experiment on Lipid bilayer was inactive. Moreover, the values for the Ki in experiment [5] and in experiment [10] were 17.8 nM and 14.6 nM, respectively.

As for `CCCC(CCC)C(=O)OCC1(CO)C/C(=C\c2cn(C)c3ccccc23)C(=O)O1` (centres undefined), the results for the Ratio Ki in the experiment listed under Homo sapiens [1] and in the experiment listed under Homo sapiens [3] were 65 and 49, respectively. Moreover, the outcome (in experiment [2]; with Lipid bilayer; in experiment [4]; in [6]; in experiment [8]; in experiment [9]) was Active. Further, the results for the Ki in [5] and in experiment [10] were 16.2 nM and 21.1 nM, respectively.

Turning to `CCCC(CCC)C(=O)OCC1(CO)C/C(=C\c2cccc3ccn(C)c23)C(=O)O1` (centres undefined), the figures for the Ratio Ki in the experiment filed under Homo sapiens [1] and in the experiment listed under Homo sapiens [3] were 19 and 10, respectively. For the same compound, the outcome (in experiment [2]; in the experiment with Lipid bilayer; in experiment [4]; in experiment [6]; in experiment [7]; in experiment [8]) was Active. For the same compound, the outcome in experiment [9] was Active. For the same compound, the Ki came out at 12.9 nM in [5] and 11.7 nM in experiment [10].

As for `CCCC(CCC)C(=O)OCC1(CO)C/C(=C\c2ccc3ccn(C)c3c2)C(=O)O1` (centres undefined), the Ratio Ki was found to be 9 in the experiment listed under Homo sapiens [1] and 6 in the experiment filed under Homo sapiens [3]. Moreover, the outcome (in [2]; with Lipid bilayer; in experiment [4]; in experiment [6]; in experiment [7]; in experiment [8]) was Active. The result in experiment [9] was Active. The Ki in experiment [5] stood at 7.5 nM; in [10], 8.08 nM.
